Measurements from different studies.
Observed: cell growth or viability

Cc1ccc2nc(-c3ccc(N(C)C)cc3)[nH]c2c1 — IC50 (MDA-MB-231; MTT; 48 h): 31.5 µM
COc1cc(OC)c2c(=O)cc(-c3ccc(C(F)(F)F)cc3)oc2c1 — IC50 (HS27; MTT; 24 h): > 200 µM
Clc1ccnc2c1ccc1c(Cl)ccnc12 — IC50 (BEL-7404; MTT; 48 h): > 50 µM
COc1cc(OC)c2c(=O)cc(-c3ccc(N(C)C)cc3)oc2c1-c1c(OC)cc(OC)c2c(=O)cc(-c3ccc(N(C)C)cc3)oc12 — IC50 (HS27; MTT; 24 h): > 200 µM
O=[N+]([O-])c1cccc(-c2nc3ccccc3[nH]2)c1 — IC50 (MDA-MB-231; MTT; 48 h): > 100 µM
COC(=O)CN=c1scc(-c2ccccc2)n1-c1ccc(OC)cc1 — IC50 (SiHa; MTT; 72 h): 2.32 µM
COc1cc(C)cc2oc(-c3ccc(C(F)(F)F)cc3)cc(=O)c12 — IC50 (HS27; MTT; 24 h): > 200 µM
Cc1ccc2nc(-c3ccc(Cl)c(Cl)c3)n(Cc3ccccc3)c2c1 — IC50 (MDA-MB-231; MTT): 83.2 µM
COc1ccnc(-c2cc(OC)ccn2)c1 — IC50 (BEL-7404; MTT; 48 h): > 50 µM
COc1ccc(C[C@H]2CO[C@H](c3ccc(OC)c(OC)c3)[C@H]2COC(=O)CC(C)C)cc1OC — IC50 (rat VSMC; resazurin; 48 h): 31 µM
COc1cc(OC)c2c(=O)cc(-c3ccc(Br)cc3)oc2c1-c1c(OC)cc(OC)c2c(=O)cc(-c3ccc(Br)cc3)oc12 — IC50 (HS27; MTT; 24 h): > 200 µM
COc1ccc([C@H]2OC[C@H](Cc3ccc(C(C)(C)C)cc3)[C@@H]2CO)cc1OC — IC50 (rat VSMC; resazurin; 48 h): 5 µM
COc1cc(OC)c2c(=O)cc(-c3ccccc3)oc2c1 — IC50 (HS27; MTT; 24 h): > 200 µM
COc1c2ccoc2c(OCC=C(C)C)c2oc(=O)ccc12 — IC50 (MRC5; MTT; 72 h): > 100 µM
CC(=O)c1cccc(/N=N/c2cc(/C=C/C(=O)O)ccc2O)c1 — IC50 (A-375; MTT): > 50 µM
CSc1ccc(-c2nc3ccccc3[nH]2)cc1 — IC50 (MDA-MB-231; MTT; 48 h): 36.6 µM
COc1cc(C)cc2oc(-c3ccccc3Br)cc(=O)c12 — IC50 (HS27; MTT): 130 µM
COc1ccc(-c2nc3ccccc3n2Cc2ccccc2)cc1OC — IC50 (MDA-MB-231; MTT): 27.1 µM
COC(=O)CN=c1scc(-c2ccccc2)n1-c1ccccc1[N+](=O)[O-] — IC50 (SiHa; MTT; 72 h): 6.78 µM
Clc1ccc(-c2nc3ccccc3[nH]2)cc1 — IC50 (MDA-MB-231; MTT; 48 h): > 100 µM
Oc1ccc(Nc2nc(-c3ccc(Cl)cc3)cs2)cc1 — IC50 (FF2441; MTS; 24 h): > 100 µM
